# Reference: ChEMBL document CHEMBL4145681, “Discovery of Novel Aminotetralines and Aminochromanes as Selective and Competitive Glycine Transporter 1 (GlyT1) Inhibitors” (J Med Chem, 2018)
# Activity calls are given as the source filed them. No cut-off for these calls is given here.
# Legend:
# [1] = Clearance in human liver microsomes at 0.5 uM incubated up to 30 mins in presence of NADPH by LC-MS/MS method; format: ADME, microsome; details: read-out: CLH
# [2] = Clearance in rat liver microsomes at 0.5 uM incubated up to 30 mins in presence of NADPH by LC-MS/MS method; format: ADME, microsome; details: read-out: CLH
# [3] = target: T1, Sodium- and chloride-dependent glycine transporter 1 (Homo sapiens, UniProt P48067); test: Displacement of [3H]N-Methyl-SSR504734 from human GlyT1c expressed in cell membranes incubated for 1 hr by liquid scintillation spectrometry
# T1 sequence (P48067 whole entry): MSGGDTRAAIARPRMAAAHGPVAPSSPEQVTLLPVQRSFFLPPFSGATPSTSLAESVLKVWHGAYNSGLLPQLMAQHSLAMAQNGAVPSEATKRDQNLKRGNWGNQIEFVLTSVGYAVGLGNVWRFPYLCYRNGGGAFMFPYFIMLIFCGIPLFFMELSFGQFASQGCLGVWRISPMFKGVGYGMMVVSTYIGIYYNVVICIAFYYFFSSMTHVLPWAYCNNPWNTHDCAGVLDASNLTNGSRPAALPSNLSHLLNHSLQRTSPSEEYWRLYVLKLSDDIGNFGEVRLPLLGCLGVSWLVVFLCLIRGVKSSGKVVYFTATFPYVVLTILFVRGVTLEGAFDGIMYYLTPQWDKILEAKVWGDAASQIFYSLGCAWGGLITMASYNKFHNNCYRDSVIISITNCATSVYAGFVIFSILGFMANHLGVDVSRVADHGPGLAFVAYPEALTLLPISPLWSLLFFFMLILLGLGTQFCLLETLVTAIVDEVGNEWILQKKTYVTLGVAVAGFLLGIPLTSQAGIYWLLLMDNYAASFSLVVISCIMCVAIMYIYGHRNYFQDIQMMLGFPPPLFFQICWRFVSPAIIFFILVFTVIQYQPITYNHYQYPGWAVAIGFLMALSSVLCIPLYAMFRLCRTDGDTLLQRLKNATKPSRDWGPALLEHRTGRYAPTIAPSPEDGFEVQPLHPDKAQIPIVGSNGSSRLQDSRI
# [4] = test system: Mus musculus; test: In-vivo binding affinity to GlyT1 in mouse assessed as target occupancy in forebrains dosed intraperitoneally using [3H]N-methyl-SSR504734 as radioligand after 1 hr by liquid scintillation counting method; format: functional; details: ip
# Summary of the method: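 Mice dosed i.p. at several doses; forebrain homogenates then tested ex vivo for binding of a GlyT1 radioligand to give target occupancy, with ED50 for 50% occupancy estimated across the dose range.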
# [5] = Efflux ratio in MDCK2-MDR1 cells at 1 uM incubated fro 1 hr by LC-MS/MS method; format: ADME, cell-based, Canis lupus familiaris; details: dog, MDCK-MDR1
# [6] = target: Voltage-gated inwardly rectifying potassium channel KCNH2 (Homo sapiens, UniProt Q12809); test: Inhibition of human ERG
# [7] = fCmax in Sprague-Dawley rat brain at 2 mg/kg, ip measured after 8 to 24 hrs by LC-MS/MS method; format: ADME, organism-based; details: in vivo
# [8] = target: T2, Sodium- and chloride-dependent glycine transporter 1 (Homo sapiens) (UniProt P48067); test: Competitive inhibition of GlyT1c (unknown origin) expressed in Xenopus laevis oocytes clamped at -60 mV assessed as reduction in glycine-induced membrane currents at 300 nM pre-treated with glycine for 1 min followed by compound dosing for 3 mins by two-electrode voltage clamp assay; format: cell-based
# T2 sequence (whole entry): T1 sequence (P48067 whole entry)
# Summary of the method: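 Oocytes expressing GlyT1c were stimulated with 10 µM or 3000 µM glycine to evoke transporter current. Compound at 300 nM was added to the glycine solution, and % inhibition of the current was calculated. Mode of inhibition was judged by comparing inhibition at the two glycine levels. Data are mean ± SD, N>4 oocytes.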
# [9] = Oral bioavailability in Sprague-Dawley rat at measured after 8 to 24 hrs by LC-MS/MS method; format: ADME, organism-based; details: in vivo
# [10] = target: Cytochrome P450 3A4 (Homo sapiens, UniProt P08684); test: Inhibition of CYP3A4 in human liver microsomes in presence of NADPH regeneration mixture using luciferin IPA-OH substrate by P450-Glo assay; format: ADME
# [11] = Ratio of free drug level in brain to plasma of Sprague-Dawley rat at 2 mg/kg, ip measured after 8 to 24 hrs by LC-MS/MS method; format: ADME, organism-based
# Voltage-gated inwardly rectifying potassium channel KCNH2, sequence (Q12809 whole entry): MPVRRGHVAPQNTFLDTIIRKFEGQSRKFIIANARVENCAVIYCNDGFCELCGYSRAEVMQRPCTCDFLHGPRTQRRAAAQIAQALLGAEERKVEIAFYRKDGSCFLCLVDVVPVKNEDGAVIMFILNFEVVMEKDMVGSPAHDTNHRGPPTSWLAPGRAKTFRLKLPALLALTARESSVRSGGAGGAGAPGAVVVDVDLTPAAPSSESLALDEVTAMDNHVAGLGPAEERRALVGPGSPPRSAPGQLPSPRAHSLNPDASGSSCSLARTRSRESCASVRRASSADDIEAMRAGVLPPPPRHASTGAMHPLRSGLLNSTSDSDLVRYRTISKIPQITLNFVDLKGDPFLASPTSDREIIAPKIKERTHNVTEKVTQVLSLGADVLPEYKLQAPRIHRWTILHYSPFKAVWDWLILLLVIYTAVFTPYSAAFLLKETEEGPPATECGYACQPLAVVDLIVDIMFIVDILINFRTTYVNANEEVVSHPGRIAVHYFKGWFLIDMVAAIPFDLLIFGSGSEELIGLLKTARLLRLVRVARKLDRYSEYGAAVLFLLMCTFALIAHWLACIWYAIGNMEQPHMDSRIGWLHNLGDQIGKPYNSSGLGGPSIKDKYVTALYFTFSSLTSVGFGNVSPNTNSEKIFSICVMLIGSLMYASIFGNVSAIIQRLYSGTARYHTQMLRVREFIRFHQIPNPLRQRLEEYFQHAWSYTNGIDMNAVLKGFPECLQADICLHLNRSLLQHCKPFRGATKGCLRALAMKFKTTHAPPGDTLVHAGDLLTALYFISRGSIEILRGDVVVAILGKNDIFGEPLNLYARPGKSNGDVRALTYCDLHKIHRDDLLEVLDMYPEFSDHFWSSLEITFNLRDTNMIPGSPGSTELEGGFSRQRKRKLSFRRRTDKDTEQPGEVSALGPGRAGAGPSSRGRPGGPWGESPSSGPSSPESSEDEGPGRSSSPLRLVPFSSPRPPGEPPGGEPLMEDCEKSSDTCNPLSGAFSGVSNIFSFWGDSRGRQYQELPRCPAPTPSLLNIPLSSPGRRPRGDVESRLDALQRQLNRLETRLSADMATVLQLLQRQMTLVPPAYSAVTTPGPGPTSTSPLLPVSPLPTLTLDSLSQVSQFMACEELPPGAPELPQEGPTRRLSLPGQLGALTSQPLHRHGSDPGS
# Cytochrome P450 3A4, sequence (P08684 whole entry): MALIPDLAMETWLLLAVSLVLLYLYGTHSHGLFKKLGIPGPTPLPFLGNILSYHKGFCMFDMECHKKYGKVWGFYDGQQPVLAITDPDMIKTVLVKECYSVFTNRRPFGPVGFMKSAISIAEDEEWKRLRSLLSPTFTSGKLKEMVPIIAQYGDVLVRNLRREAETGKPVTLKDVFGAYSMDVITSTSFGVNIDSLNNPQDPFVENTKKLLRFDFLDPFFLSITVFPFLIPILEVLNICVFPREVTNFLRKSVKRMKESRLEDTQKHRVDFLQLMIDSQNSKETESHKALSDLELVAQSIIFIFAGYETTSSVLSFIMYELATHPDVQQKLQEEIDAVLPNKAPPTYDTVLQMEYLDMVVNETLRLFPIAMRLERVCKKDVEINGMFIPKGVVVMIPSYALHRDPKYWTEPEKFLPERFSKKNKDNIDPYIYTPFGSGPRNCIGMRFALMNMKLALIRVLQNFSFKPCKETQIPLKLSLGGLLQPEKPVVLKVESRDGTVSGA
smiles,measurement,setting,value
N[C@H]1CCc2ccc(OCCNS(=O)(=O)c3cccs3)cc2[C@H]1Cc1ccc(Cl)c(Cl)c1 (relative stereo),microsomal CLint at 0.5 µM,[1],99 µL/min/mg
same,microsomal CLint at 0.5 µM,[2],95 µL/min/mg
same,Ki,[3],163 nM
Cn1cnc(S(=O)(=O)NCCOc2ccc3c(c2)[C@@H](Cc2cc(F)cc(Cl)c2)[C@@H](N)CC3)c1 (relative stereo),Ki,[3],1.2 nM
N[C@H]1CCc2ccc(OCCNS(=O)(=O)c3ccccc3)cc2[C@H]1Cc1ccc(Cl)c(Cl)c1,microsomal CLint at 0.5 µM,[1],78 µL/min/mg
same,microsomal CLint at 0.5 µM,[2],40 µL/min/mg
same,Ki,[3],660 nM
N[C@H]1CCc2ccc(OCCNS(=O)(=O)CC3CC3)cc2[C@H]1Cc1ccc(Cl)c(Cl)c1 (relative stereo),microsomal CLint at 0.5 µM,[1],92 µL/min/mg
same,microsomal CLint at 0.5 µM,[2],25 µL/min/mg
same,Ki,[3],5.7 nM
same,ED50,[4],14 mg/kg
Cn1cnc(S(=O)(=O)NCCOc2ccc3c(c2)[C@@H](Cc2ccccc2)[C@@H](N2CCC2)CO3)c1,microsomal CLint at 0.5 µM,[1],277 µL/min/mg
same,"efflux ratio at 1 h, 1 µM",[5],3.5
same,microsomal CLint at 0.5 µM,[2],37 µL/min/mg
same,Ki,[3],3.3 nM
Cn1cnc(S(=O)(=O)NCCOc2ccc3c(c2)[C@@H](Cc2ccccc2)[C@@H](NCC(F)(F)F)CC3)c1 (relative stereo),microsomal CLint at 0.5 µM,[1],69 µL/min/mg
same,"efflux ratio at 1 h, 1 µM",[5],1.4
same,microsomal CLint at 0.5 µM,[2],125 µL/min/mg
same,Ki,[3],69 nM
CCCS(=O)(=O)NCc1ccc2c(c1)[C@@H](Cc1ccccc1)[C@@H](NC)CC2 (relative stereo),ED50,[4],2 mg/kg
CS(=O)(=O)NCCOc1ccc2c(c1)[C@@H](Cc1ccc(Cl)c(Cl)c1)[C@@H](N)CC2 (relative stereo),microsomal CLint at 0.5 µM,[1],25 µL/min/mg
same,microsomal CLint at 0.5 µM,[2],39 µL/min/mg
same,Ki,[3],141 nM
CCCS(=O)(=O)N[C@@H]1CCN(c2ccc3c(c2)[C@@H](Cc2ccccc2)[C@@H](N2CCC2)CC3)C1=O,microsomal CLint at 0.5 µM,[1],< 23 µL/min/mg
same,"efflux ratio at 1 h, 1 µM",[5],1.6
same,microsomal CLint at 0.5 µM,[2],33 µL/min/mg
same,IC50,[6],4500 nM
same,Ki,[3],28 nM
CCCS(=O)(=O)NCc1ccc2c(c1)[C@@H](Cc1ccccc1)[C@@H](N1CCC1)CC2 (relative stereo),microsomal CLint at 0.5 µM,[1],122 µL/min/mg
same,microsomal CLint at 0.5 µM,[2],302 µL/min/mg
Cn1cc(S(=O)(=O)NCCOc2ccc3c(c2)[C@@H](Cc2ccc(Cl)c(Cl)c2)[C@@H](N)CC3)cn1 (relative stereo),microsomal CLint at 0.5 µM,[1],44 µL/min/mg
same,microsomal CLint at 0.5 µM,[2],49 µL/min/mg
same,Ki,[3],1.2 nM
same,fCmax,[7],0.2 nM
same,ED50,[4],> 20 mg/kg
CCCCS(=O)(=O)NCCOc1ccc2c(c1)[C@@H](Cc1ccc(Cl)c(Cl)c1)[C@@H](N)CC2 (relative stereo),microsomal CLint at 0.5 µM,[1],173 µL/min/mg
same,microsomal CLint at 0.5 µM,[2],35 µL/min/mg
same,Ki,[3],136 nM
CCCS(=O)(=O)NC1CN(c2ccc3c(c2)[C@@H](Cc2ccccc2)[C@@H](N2CCC2)CO3)C1 (relative stereo),microsomal CLint at 0.5 µM,[1],< 23 µL/min/mg
same,"efflux ratio at 1 h, 1 µM",[5],0.9
same,microsomal CLint at 0.5 µM,[2],66 µL/min/mg
same,Ki,[3],44 nM
Cn1cnc(S(=O)(=O)NCCOc2ccc3c(c2)[C@@H](Cc2ccccc2Cl)[C@@H](N)CC3)c1 (relative stereo),Ki,[3],75 nM
Cn1cnc(S(=O)(=O)NCCOc2ccc3c(c2)[C@@H](Cc2ccc(Cl)c(Cl)c2)[C@@H](N)CC3)c1 (relative stereo),microsomal CLint at 0.5 µM,[1],36 µL/min/mg
same,microsomal CLint at 0.5 µM,[2],10 µL/min/mg
same,Ki,[3],2.6 nM
same,ED50,[4],> 20 mg/kg
Oc1ccc2c(c1)C(C1(c3ccc(Cl)cc3)CCC1)NCC2 (stereo unspecified),microsomal CLint at 0.5 µM,[1],130 µL/min/mg
same,microsomal CLint at 0.5 µM,[2],343 µL/min/mg
same,inhibition,[8],Active
same,bioavailability,[9],< 1%
same,IC50,[10],> 10000 nM
same,Ki,[3],124 nM
CCCS(=O)(=O)NC1CN(c2ccc3c(c2)[C@@H](Cc2ccccc2)[C@@H](N2CCC2)CC3)C1,microsomal CLint at 0.5 µM,[1],< 23 µL/min/mg
same,"efflux ratio at 1 h, 1 µM",[5],1.4
same,microsomal CLint at 0.5 µM,[2],42 µL/min/mg
same,IC50,[6],6800 nM
same,Ki,[3],2.6 nM
O=S(=O)(CC1CC1)NC1CN(c2ccc3c(c2)[C@@H](Cc2ccccc2)[C@@H](N2CCC2)CO3)C1 (relative stereo),microsomal CLint at 0.5 µM,[1],< 23 µL/min/mg
same,"efflux ratio at 1 h, 1 µM",[5],1
same,microsomal CLint at 0.5 µM,[2],130 µL/min/mg
same,IC50,[6],11400 nM
same,Ki,[3],18 nM
CN[C@H]1CCc2ccc(OCCNS(=O)(=O)CC3CC3)cc2[C@H]1Cc1ccccc1,bioavailability,[9],22%
same,Ki,[3],1.2 nM
same,fCmax,[7],2.3 nM
same,ED50,[4],1.4 mg/kg
Cn1cnc(S(=O)(=O)NCCOc2ccc3c(c2)[C@@H](Cc2cccc(C(F)(F)F)c2)[C@@H](N)CC3)c1 (relative stereo),Ki,[3],0.8 nM
CCCS(=O)(=O)NCCOc1ccc2c(c1)[C@@H](Cc1ccc(Cl)c(Cl)c1)[C@@H](N)CC2 (relative stereo),microsomal CLint at 0.5 µM,[1],95 µL/min/mg
same,microsomal CLint at 0.5 µM,[2],17 µL/min/mg
same,inhibition,[8],Active
same,Kp uu,[11],0.05
same,bioavailability,[9],31%
same,IC50,[10],> 10000 nM
same,Ki,[3],35 nM
Cn1cnc(S(=O)(=O)NCCOc2ccc3c(c2)[C@@H](Cc2cccc(Cl)c2)[C@@H](N)CC3)c1 (relative stereo),Ki,[3],1.5 nM
same,ED50,[4],15 mg/kg
N[C@H]1CCc2ccc(OCCNS(=O)(=O)C3CCC3)cc2[C@H]1Cc1ccc(Cl)c(Cl)c1 (relative stereo),microsomal CLint at 0.5 µM,[1],55 µL/min/mg
same,microsomal CLint at 0.5 µM,[2],49 µL/min/mg
same,Ki,[3],32 nM
CCCS(=O)(=O)NCCOc1ccc2c(c1)C(C1(c3ccc(Cl)cc3)CCC1)NCC2 (stereo unspecified),microsomal CLint at 0.5 µM,[1],620 µL/min/mg
same,microsomal CLint at 0.5 µM,[2],450 µL/min/mg
same,inhibition,[8],Active
same,Kp uu,[11],0.54
same,bioavailability,[9],7%
same,IC50,[10],620 nM
same,Ki,[3],3 nM
Cn1cnc(S(=O)(=O)NCCOc2ccc3c(c2)[C@@H](Cc2ccccc2)[C@@H](N)CC3)c1 (relative stereo),Ki,[3],3.6 nM
O=S(=O)(CC1CC1)NCCOc1ccc2c(c1)[C@@H](Cc1ccccc1)[C@@H](N1CCC1)CC2,microsomal CLint at 0.5 µM,[1],113 µL/min/mg
same,"efflux ratio at 1 h, 1 µM",[5],1.6
same,microsomal CLint at 0.5 µM,[2],137 µL/min/mg
same,IC50,[6],80 nM
same,Kp uu,[11],0.8
same,bioavailability,[9],8%
same,Ki,[3],2.6 nM
same,fCmax,[7],9.9 nM
same,ED50,[4],0.5 mg/kg
Cn1cnc(S(=O)(=O)NCCOc2ccc3c(c2)[C@@H](Cc2ccc(Cl)cc2)[C@@H](N)CC3)c1 (relative stereo),Ki,[3],1.1 nM
O=S(=O)(CC1CC1)NCCOc1ccc2c(c1)[C@@H](Cc1ccccc1)[C@@H](N1CCC1)CO2 (relative stereo),microsomal CLint at 0.5 µM,[1],940 µL/min/mg
same,microsomal CLint at 0.5 µM,[2],239 µL/min/mg
same,Ki,[3],940 nM
